Assay [1] in a line: Her2 expression decrease, cell viability multiplex – SKBR3 breast tumor cells, AlphaScreen, ATP viability, primary screen (AID 461;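 active = Her2 level under about 52% in both replicate screens, with viability over 70% of control, limit read from the data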;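 as to Her2 level: lower value means less Her2 protein in the cells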;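 as to viability: percent of carrier control wells set as 100% viability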). To be noted: SKBR3 Her2 protein level, 18-24 h, measured here: SKBR3 viability, ATP luminescence, at 10 µM. For orientation: In Alpha technology, singlet oxygen from a donor bead excites a nearby acceptor bead.
In assay [2] the target is Receptor tyrosine-protein kinase erbB-2 (Homo sapiens) (UniProt P04626). Described as above. The note with it: 18-24 h, at 10 µM, stronger effect = lower value.
Assay [3] can be described thus: reduced viability of SK-BR-3 breast cancer cells – cell-based, 24 h, human, pilot screen (AID 572;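 active = viability at or below 10% of carrier control in both of two separate runs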;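 also: compound exposure lasted between 18 and 24 h rather than exactly 24 h; 100% = carrier-treated control wells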). To be noted: SK-BR-3 viability, CellTiter-Glo luminescence, at 10 µM, stronger effect = lower value. A general note: Cellular ATP, detected with luciferase, serves as a proxy for viable cell number.
Assay [4] is described as follows: HUVEC growth inhibition – cell-based, human, primary screen (AID 575;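 active = viability at or below 30% in both replicate assays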;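 also: 100% = median of untreated cell wells with 0.1% DMSO on each plate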). To be noted: HUVEC proliferation, CellTiter-Glo luminescence, 72 h; at 10 µM; stronger effect = lower value. In a few lines: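 system = HUVEC primary cells | amount = 1250 cells/well | buffer or medium = supplemented EBM, 2% fetal bovine serum | dosing = single-point 10 µM, DMSO 0.1% final | times = 72 h compound incubation | detection = CTG luminescence | read-out = % viability relative to median vehicle-well signal on each plate | control set = vehicle and MePR control wells | format = collagen-coated 384-well format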

The nature of assay [5]: H69AR cell proliferation blockers – human, duplicate replicates, primary screen (AID 580;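 active = viability at or under a set limit in both replicates, limit being median viability minus 3 SD, cut at about 48% in these data, passing the limit was not always enough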;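 also: 100% = mean luminescence of untreated wells and 0% = no signal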). To be noted: H69AR lung tumor cells viability, ATP luminescence, 72 h; at 10 µM; stronger effect = lower value.
Assay [6] can be described thus: MRP1 drug-resistance reversers in H69AR cells – cell-based, doxorubicin co-treatment, pilot screen (AID 601;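 active = viability loss from added drug above about 55%, and viability with drug at most 40%, in both replicates, limit read from the data, passing the limit was not always enough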). To be noted: CellTiter-Glo, 72 h, at 10 µM; for differential viability (reversal): stronger effect = higher value.
The nature of assay [7]: yeast transport mutant growth inhibition pilot in 384-well plates, post-Golgi transport modulator project (AID 636; in the data active = inhibition above about 31%). The note with it: absorbance 615 nm, about 18 h, stronger effect = higher value.
Assay [8] is described as follows: growth suppression of yeast trafficking mutant, preliminary HTS, modulators of trafficking downstream of Golgi apparatus project, 1536-format plate, OD 615 nm (AID 637). To be noted: yeast transport mutant growth, absorbance 615 nm, 18 h; stronger effect = higher value.
The mark [9] stands for this setting: H69AR cells + 2 uM doxorubicin, measured here: viability with 2 uM doxorubicin, stronger effect = lower value.
The mark [10] stands for this setting: H69AR cells, compound alone cytotoxicity.

SMILES strings stand for the structures. Calls of active or inactive are those of the source. Rule as the data show it, unless noted: active = inhibition above about 30%; inactive = the rest.

Sequence of Receptor tyrosine-protein kinase erbB-2 (Homo sapiens) (P04626 whole entry, looked up): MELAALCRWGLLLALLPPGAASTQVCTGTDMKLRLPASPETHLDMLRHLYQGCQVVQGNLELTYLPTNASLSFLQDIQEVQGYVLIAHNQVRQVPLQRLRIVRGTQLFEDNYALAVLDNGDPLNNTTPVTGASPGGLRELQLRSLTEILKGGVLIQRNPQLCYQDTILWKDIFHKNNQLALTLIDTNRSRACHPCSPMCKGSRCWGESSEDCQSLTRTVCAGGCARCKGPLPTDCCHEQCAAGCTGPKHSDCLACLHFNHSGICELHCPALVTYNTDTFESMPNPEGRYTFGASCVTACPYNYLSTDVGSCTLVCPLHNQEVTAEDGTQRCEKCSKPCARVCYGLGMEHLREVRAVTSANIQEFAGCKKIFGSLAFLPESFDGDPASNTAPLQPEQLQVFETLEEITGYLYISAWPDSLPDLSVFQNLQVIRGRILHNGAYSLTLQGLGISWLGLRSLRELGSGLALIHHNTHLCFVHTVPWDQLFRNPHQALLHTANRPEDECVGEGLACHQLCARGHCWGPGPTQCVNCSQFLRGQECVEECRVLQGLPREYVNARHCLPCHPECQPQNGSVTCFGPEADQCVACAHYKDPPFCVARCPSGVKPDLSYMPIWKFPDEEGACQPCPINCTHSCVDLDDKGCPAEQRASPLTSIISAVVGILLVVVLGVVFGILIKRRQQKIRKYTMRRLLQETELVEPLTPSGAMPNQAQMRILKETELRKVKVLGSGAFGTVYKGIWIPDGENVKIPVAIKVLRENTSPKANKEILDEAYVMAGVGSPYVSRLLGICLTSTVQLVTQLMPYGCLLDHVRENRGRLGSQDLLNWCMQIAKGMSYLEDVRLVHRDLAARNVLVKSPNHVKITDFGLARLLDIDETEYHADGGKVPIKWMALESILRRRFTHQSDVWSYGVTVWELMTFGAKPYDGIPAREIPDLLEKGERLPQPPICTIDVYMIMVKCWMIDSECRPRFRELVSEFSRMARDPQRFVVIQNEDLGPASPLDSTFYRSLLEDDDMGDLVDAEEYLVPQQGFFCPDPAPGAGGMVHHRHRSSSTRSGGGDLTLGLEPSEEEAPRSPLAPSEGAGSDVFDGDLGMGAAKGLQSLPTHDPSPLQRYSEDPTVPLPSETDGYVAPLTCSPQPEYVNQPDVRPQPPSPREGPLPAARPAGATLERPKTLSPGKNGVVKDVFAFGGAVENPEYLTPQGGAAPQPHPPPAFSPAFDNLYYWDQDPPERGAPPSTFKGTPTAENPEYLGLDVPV

Consider `CC12CCC(C(=O)O)(c3nc(C#N)c(C#N)nc31)C2(C)C` (stereo not given), for which the viability in assay [1] is 106%; in assay [3] it was 106% (inactive); in assay [4], 115% (inactive); in assay [5], 91.6% (inactive); in assay [6] (setting [9]), 84.8%; in assay [6] (setting [10]) it was 91.6%. Also, in assay [2], the Her2 level was 96.5% (inactive). Further, the differential viability (reversal) in assay [6] (H69AR cells + 2 uM doxorubicin) was 6.8% (inactive). In addition, the inhibition in assay [7] is -6.27% (inactive); in assay [8], 6.07% (inactive).

With `O=c1oc2ccccc2c(N2CCCCC2)c1CN1CCCCC1`, the viability in assay [1] was 86%; in assay [3] it was 86% (inactive); in assay [4] it was 86.2% (inactive); in assay [5], 82.5% (inactive); in assay [6] (setting [9]), 83.3%; in assay [6] (setting [10]) it was 82.5%. For the same compound, the Her2 level in assay [2] was 99% (inactive). Also, the differential viability (reversal) in assay [6] (H69AR cells + 2 uM doxorubicin) is -0.775% (inactive). Besides, the inhibition is -1.05% (inactive) in assay [7] and -4.03% (inactive) in assay [8].

Regarding `Cc1cc(C)c2c(n1)nn1c(NCCCN3CCOCC3)cc(C)nc21`, the viability is 106% in assay [1]; 106% (inactive) in assay [3]; 98.8% (inactive) in assay [4]; 97.7% (inactive) in assay [5]; 90.6% in assay [6] (setting [9]); 97.7% in assay [6] (setting [10]). The Her2 level in assay [2] was 79% (inactive). For the same compound, the differential viability (reversal) in assay [6] (H69AR cells + 2 uM doxorubicin) was 7.13% (inactive). Besides, the inhibition is -5.54% (inactive) in assay [7] and 2.38% (inactive) in assay [8].

Turning to `O=C(CCn1c(=O)oc2ccccc21)NCCN1CCc2ccccc2C1`, the viability in assay [1] was 77%; in assay [3] it was 77% (inactive); in assay [4], 95.2% (inactive); in assay [5] it was 94.4% (inactive); in assay [6] (setting [9]), 78.4%; in assay [6] (setting [10]), 94.4%. The Her2 level in assay [2] was 79% (inactive). In addition, the differential viability (reversal) in assay [6] (H69AR cells + 2 uM doxorubicin) was 16% (inactive). Also, the inhibition in assay [7] was -2.24% (inactive); in assay [8], 3.02% (inactive).

`FC(F)(F)C(F)(F)C(F)(F)c1nnc2ccc(N3CCOCC3)nn12`: the viability is 97.5% in assay [1]; 97.5% (inactive) in assay [3]; 84.8% (inactive) in assay [4]; 83.7% (inactive) in assay [5]; 83.9% in assay [6] (setting [9]); 83.7% in assay [6] (setting [10]). The Her2 level in assay [2] is 118% (inactive). For the same compound, the differential viability (reversal) in assay [6] (H69AR cells + 2 uM doxorubicin) is -0.265% (inactive). Besides, the inhibition in assay [7] was 4.21% (inactive); in assay [8] it was 7.94% (inactive).

For `CCOC(=O)Cc1csc(NC(=O)CSc2nnc(-c3ccncc3)n2Cc2ccco2)n1`, the viability is 107% in assay [1]; 107% (inactive) in assay [3]; 94.1% (inactive) in assay [4]; 97.6% (inactive) in assay [5]; 89.9% in assay [6] (setting [9]); 97.6% in assay [6] (setting [10]). Moreover, in assay [2], the Her2 level was 82.5% (inactive). The differential viability (reversal) in assay [6] (H69AR cells + 2 uM doxorubicin) was 7.66% (inactive). In addition, the inhibition was -5.14% (inactive) in assay [7] and 5.24% (inactive) in assay [8].

In the case of `COc1ccc(C(O)Cn2c(=N)n(CCCN(C)C)c3ccccc32)cc1` (stereo not given), the viability in assay [1] is 78.5%; in assay [3], 78.5% (inactive); in assay [4], 90.3% (inactive); in assay [5] it was 97.5% (inactive); in assay [6] (setting [9]) it was 91.1%; in assay [6] (setting [10]) it was 97.5%. In assay [2], the Her2 level is 102% (inactive). Moreover, the differential viability (reversal) in assay [6] (H69AR cells + 2 uM doxorubicin) is 6.39% (inactive). The inhibition in assay [7] is -0.26% (inactive); in assay [8], -6.51% (inactive).

Consider `Cc1ccc(-c2cn3cccnc3n2)cc1NC(=O)c1ccc(Br)o1`, for which the viability in assay [1] is 95.5%; in assay [3] it was 95.5% (inactive); in assay [4], 97.6% (inactive); in assay [5], 88.5% (inactive); in assay [6] (setting [9]) it was 80%; in assay [6] (setting [10]), 88.5%. In addition, the Her2 level in assay [2] is 86.5% (inactive). The differential viability (reversal) in assay [6] (H69AR cells + 2 uM doxorubicin) is 8.45% (inactive). The inhibition in assay [7] is -0.39% (inactive); in assay [8], -7.46% (inactive).

Take `COc1ccc(-c2cc(N3CCCC3)n3ncnc3n2)cc1`: the viability in assay [1] is 86%; in assay [3], 86% (inactive); in assay [4], 78.7% (inactive); in assay [5], 87.2% (inactive); in assay [6] (setting [9]), 75.2%; in assay [6] (setting [10]), 87.2%. Further, the Her2 level in assay [2] is 94.5% (inactive). Further, the differential viability (reversal) in assay [6] (H69AR cells + 2 uM doxorubicin) was 11.9% (inactive). Further, the inhibition is -5.27% (inactive) in assay [7] and -2.46% (inactive) in assay [8].

With `COc1ccc(NC(=O)CCNC(=O)Cn2ccc3ccccc3c2=O)c(OC)c1`, the viability was 101% in assay [1]; 101% (inactive) in assay [3]; 108% (inactive) in assay [4]; 103% (inactive) in assay [5]; 88.1% in assay [6] (setting [9]); 103% in assay [6] (setting [10]). The Her2 level in assay [2] is 91% (inactive). Also, the differential viability (reversal) in assay [6] (H69AR cells + 2 uM doxorubicin) is 14.4% (inactive). The values for the inhibition in assay [7] and in assay [8] were -7.97% (inactive) and 7.17% (inactive), respectively.

With `CCc1ccc(NS(=O)(=O)c2ccc3[nH]cc(C(=O)N4CCCCC4)c(=O)c3c2)cc1`, the viability in assay [1] is 124%; in assay [3], 124% (inactive); in assay [4], 102% (inactive); in assay [5], 89.6% (inactive); in assay [6] (setting [9]), 84%; in assay [6] (setting [10]) it was 89.6%. Also, the Her2 level in assay [2] was 92% (inactive). In addition, the differential viability (reversal) in assay [6] (H69AR cells + 2 uM doxorubicin) is 5.6% (inactive). In addition, the inhibition is -5.66% (inactive) in assay [7] and -0.81% (inactive) in assay [8].

In the case of `CCOC(=O)c1c(N)nn(C(=O)C(C)C)c1-c1ccccc1`, the viability in assay [1] is 97%; in assay [3], 97% (inactive); in assay [4], 82.5% (inactive); in assay [5], 109% (inactive); in assay [6] (setting [9]), 94%; in assay [6] (setting [10]) it was 109%. Moreover, in assay [2], the Her2 level is 119% (inactive). Further, the differential viability (reversal) in assay [6] (H69AR cells + 2 uM doxorubicin) was 15% (inactive). The inhibition is -5.95% (inactive) in assay [7] and -9.34% (inactive) in assay [8].

For the compound `O=C(C1=C(O)C(=O)N(Cc2ccccc2)C1c1ccncc1)c1ccco1` (stereo not given), the viability is 97.5% in assay [1]; 97.5% (inactive) in assay [3]; 109% (inactive) in assay [4]; 104% (inactive) in assay [5]; 101% in assay [6] (setting [9]); 104% in assay [6] (setting [10]). Moreover, the Her2 level in assay [2] was 111% (inactive). Further, in assay [6] (H69AR cells + 2 uM doxorubicin), the differential viability (reversal) was 3.21% (inactive). For the same compound, the inhibition in assay [7] was -0.26% (inactive); in assay [8], -5.33% (inactive).

With `CCOc1cc(NC(=O)c2ccccn2)c(OCC)cc1NC(=O)CC(C)C`, the viability is 74% in assay [1]; 74% (inactive) in assay [3]; 63.1% (inactive) in assay [4]; 89% (inactive) in assay [5]; 95.2% in assay [6] (setting [9]); 89% in assay [6] (setting [10]). Also, the Her2 level in assay [2] is 102% (inactive). For the same compound, in assay [6] (H69AR cells + 2 uM doxorubicin), the differential viability (reversal) was -6.29% (inactive). Besides, the inhibition was 1.2% (inactive) in assay [7] and -6.23% (inactive) in assay [8].

As usually defined, the viability is a read-out of living cells in per cent, often relative to untreated cells. In general, inhibition refers to the relative decrease from the control value, in per cent.
